Measured values taken from ChEMBL document CHEMBL1121799, “Beta-adrenoceptor stimulant properties of amidoalkylamino-substituted 1-aryl-2-ethanols and 1-(aryloxy)-2-propanols” (1981).

Tests used:
Canis familiaris [1] = experiment: Effective dose required for the maximum heart rate in anesthetized dogs.; type: functional; details: Canis lupus familiaris
Summary of the method: (§1)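 Anesthetized dogs on pentobarbital (20 mg/kg iv, then 2 mg/kg iv every 30 min), ventilated with 40% O2 in air. Left hind limb pump-perfused from the abdominal aorta, heparin 500 IU/kg iv. HR from a lead II ECG-driven cardiotachometer. Arterial pCO2 held at 34-42 mmHg and pH 7.35-7.43. Cumulative iv doses in saline. ED50 taken from dose-response curves of peak HR or HLPP change.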

Canis familiaris [2] = experiment: Effective dose required for the maximum hind limb perfusion pressure(HLPP) in anesthetized dogs.; type: functional; details: Canis lupus familiaris, Hindlimb; summary of the method: as §1
Canis familiaris [3] = species: Canis familiaris; experiment: Intrinsic sympathomimetic activity (ISA), calculated as the percent of maximum change in hind limb perfusion pressure (HLPP); type: functional, Canis lupus familiaris, Hindlimb
Summary of the method: (§2)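 Same anesthetized, ventilated dog preparation with a pump-perfused left hind limb. An isoproterenol curve was run first. About 45 min later, once HR and HLPP had returned to control, cumulative iv doses of test compound in saline were given. ISA is the maximum HR or HLPP change produced by the compound, expressed as a percentage of the isoproterenol maximum.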

Canis familiaris [4] = species: Canis familiaris; experiment: Intrinsic sympathomimetic activity (ISA, calculated as the percent of maximum change in heart rate (HR); type: functional, Canis lupus familiaris; summary of the method: as §2
Canis familiaris [5] = species: Canis familiaris; experiment: Selectivity is expressed as the ratio of ED50 on hind limb perfusion pressure to the ED50 on heart rate; type: functional, Canis lupus familiaris
Summary of the method: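 Cardioselectivity is the ratio of ED50 for HLPP to ED50 for HR. Both come from cumulative iv dose-response curves in pentobarbital-anesthetized dogs with a pump-perfused hind limb and a cardiotachometer reading HR.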

Compound	ED50 (Canis familiaris [1])	ED50 (Canis familiaris [2])	ISA (Canis familiaris [3])	ISA (Canis familiaris [4])	Selectivity (Canis familiaris [5])
O=C(NCCNCC(O)COc1ccc(O)c(CO)c1)Nc1ccccc1.O=C(O)C(=O)O (centres undefined)	0.045 µmol/kg	0.112 µmol/kg	32%	42%	2.5
CC(C)C(=O)NCCNCC(O)COc1ccc(O)c(CO)c1.O=C(O)C(=O)O (centres undefined)	0.043 µmol/kg	0.27 µmol/kg	30%	26%	6.3
CC(C)NCC(O)COc1ccc(O)c(CO)c1.O=C(O)C(=O)O (centres undefined)	0.067 µmol/kg	0.098 µmol/kg	55%	44%	1.5
CC(C)C(=O)NCCNCC(O)c1cc(O)cc(O)c1.O=C(O)C(=O)O (centres undefined)	0.035 µmol/kg	0.105 µmol/kg	100%	89%	3
O=C(NCCNCC(O)COc1cccc(O)c1)Nc1ccccc1.O=C(O)C(=O)O (centres undefined)	0.009 µmol/kg	> 1.5 µmol/kg	0%	21%	>170
O=C(NCCNCC(O)COc1ccc(O)cc1)Nc1ccccc1.O=C(O)C(=O)O (centres undefined)	0.058 µmol/kg	0.165 µmol/kg	45%	52%	2.8
CC(C)C(=O)NCCNCC(O)COc1ccc(O)cc1.O=C(O)C(=O)O (centres undefined)	0.02 µmol/kg	0.078 µmol/kg	40%	30%	3.9
CC(C)NCC(O)COc1cc(O)cc(O)c1.O=C(O)C(=O)O (centres undefined)	0.012 µmol/kg	0.012 µmol/kg	25%	32%	1
O=C(NCCNCC(O)c1ccc(O)c(O)c1)Nc1ccccc1.O=C(O)C(=O)O (centres undefined)	0.0009 µmol/kg	0.0054 µmol/kg	100%	100%	6
CC(C)NCC(O)COc1ccc(O)c(O)c1.O=C(O)C(=O)O (centres undefined)	0.0012 µmol/kg	0.0012 µmol/kg	100%	100%	1
CC(C)C(=O)NCCNCC(O)c1ccc(O)c(O)c1.O=C(O)C(=O)O (centres undefined)	0.0025 µmol/kg	0.006 µmol/kg	100%	84%	2.4
O=C(NCCNCC(O)c1cc(O)cc(O)c1)Nc1ccccc1.O=C(O)C(=O)O (centres undefined)	0.755 µmol/kg	0.755 µmol/kg	100%	80%	1
O=C(NCCNCC(O)COc1ccc(O)c(O)c1)Nc1ccccc1.O=C(O)C(=O)O (centres undefined)	0.0041 µmol/kg	0.1 µmol/kg	100%	80%	24.4
CC(C)C(=O)NCCNCC(O)c1ccc(O)c(CO)c1.O=C(O)C(=O)O (centres undefined)	0.077 µmol/kg	0.152 µmol/kg	100%	85%	2
O=C(NCCNCC(O)COc1cc(O)cc(O)c1)Nc1ccccc1.O=C(O)C(=O)O (centres undefined)	0.041 µmol/kg	> 5.5 µmol/kg	0%	28%	>135
CC(C)C(=O)NCCNCC(O)COc1cc(O)cc(O)c1.O=C(O)C(=O)O (centres undefined)	0.019 µmol/kg	0.016 µmol/kg	18%	19%	0.8
CC(C)C(=O)NCCNCC(O)c1cccc(O)c1.O=C(O)C(=O)O (centres undefined)	0.038 µmol/kg	0.132 µmol/kg	75%	75%	3.5
O=C(NCCNCC(O)c1ccc(O)cc1)Nc1ccccc1.O=C(O)C(=O)O (centres undefined)	0.098 µmol/kg	0.228 µmol/kg	70%	71%	2.3

Compound	ED50 (Canis familiaris [1])	ED50 (Canis familiaris [2])	ISA (Canis familiaris [3])	ISA (Canis familiaris [4])	Selectivity (Canis familiaris [5])
CC(C)C(=O)NCCNCC(O)COc1ccc(O)c(O)c1.O=C(O)C(=O)O (centres undefined)	0.0016 µmol/kg	0.0016 µmol/kg	100%	100%	1
O=C(NCCNCC(O)c1ccc(O)c(CO)c1)Nc1ccccc1.O=C(O)C(=O)O (centres undefined)	0.038 µmol/kg	0.304 µmol/kg	88%	76%	8
COCCNC(=O)NCCNCC(O)COc1ccc(O)cc1.O=C(O)C(=O)O (centres undefined)	0.021 µmol/kg	0.052 µmol/kg	58%	74%	2.5
O=C(NCCO)NCCNCC(O)COc1ccc(O)cc1.O=C(O)C(=O)O (centres undefined)	0.077 µmol/kg	0.236 µmol/kg	49%	69%	3.1
CC(C)NC(=O)NCCNCC(O)COc1ccc(O)cc1.O=C(O)C(=O)O (centres undefined)	0.235 µmol/kg	0.193 µmol/kg	26%	60%	0.8
O=C(O)C(=O)O.O=S(=O)(NCCNCC(O)COc1ccc(O)cc1)c1ccccc1 (centres undefined)	0.074 µmol/kg	0.055 µmol/kg	45%	55%	0.7
COCCN(C)C(=O)NCCNCC(O)COc1ccc(O)cc1.O=C(O)C(=O)O (centres undefined)	0.012 µmol/kg	> 3 µmol/kg	0%	27%	>250
O=C(O)C(=O)O.O=S(=O)(NCCNCC(O)COc1ccc(O)cc1)Nc1ccccc1 (centres undefined)	0.018 µmol/kg	0.052 µmol/kg	79%	92%	2.9
CC(C)C(=O)NCCNCC(O)c1ccc(O)cc1.O=C(O)C(=O)O (centres undefined)	0.056 µmol/kg	0.071 µmol/kg	82%	90%	1.3
CN(C)C(=O)NCCNCC(O)COc1ccc(O)cc1.O=C(O)C(=O)O (centres undefined)	0.024 µmol/kg	> 1 µmol/kg	0%	29%	>40
CC(C)NCC(O)COc1cccc(O)c1.O=C(O)C(=O)O (centres undefined)	0.018 µmol/kg	0.067 µmol/kg	33%	57%	3.7
O=C(NCCNCC(O)c1cccc(O)c1)Nc1ccccc1.O=C(O)C(=O)O (centres undefined)	0.143 µmol/kg	0.286 µmol/kg	55%	42%	2
Cl.O=C(NCCNCC(O)COc1ccc(O)cc1)N(CCO)CCO (centres undefined)	0.145 µmol/kg	2.33 µmol/kg	42%	41%	16
CN(CCO)C(=O)NCCNCC(O)COc1ccc(O)cc1.Cl (centres undefined)	0.037 µmol/kg	1.17 µmol/kg	48%	43%	33
Cl.O=C(NCCNCC(O)COc1ccc(O)cc1)NCc1ccccc1 (centres undefined)	0.019 µmol/kg	0.081 µmol/kg	70%	80%	4.3
NC(=O)NCCNCC(O)COc1ccc(O)cc1 (centres undefined)	0.078 µmol/kg	0.134 µmol/kg	50%	92%	1.7
CC(C)NC[C@H](O)COc1ccc(O)cc1 [PRENALTEROL]	0.031 µmol/kg	0.006 µmol/kg	31%	56%	
